Compound activity deposited in PubChem BioAssay by Johns Hopkins Ion Channel Center.
MrgX1 allo act = positive allosteric modulators of MrgX1, primary screen, HEK293 cells, Fluo-4 calcium flux | Mas-related G-protein coupled receptor member X1 (Homo sapiens), Q96LB2 | actives 0.63% (n = 310,000) | FDSS; stronger effect = higher value | B-score at 10 µM | AID 588675, 2011;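 active = plate-corrected calcium response at least 3 library SD above typical, normal starting fluorescence, not activating the receptor alone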;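 also: compound read alongside a low EC10 to EC30 dose of BAM8-22 agonist; peak minus trough fluorescence over baseline measured at the second addition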
Target sequence (Q96LB2 whole entry, looked up): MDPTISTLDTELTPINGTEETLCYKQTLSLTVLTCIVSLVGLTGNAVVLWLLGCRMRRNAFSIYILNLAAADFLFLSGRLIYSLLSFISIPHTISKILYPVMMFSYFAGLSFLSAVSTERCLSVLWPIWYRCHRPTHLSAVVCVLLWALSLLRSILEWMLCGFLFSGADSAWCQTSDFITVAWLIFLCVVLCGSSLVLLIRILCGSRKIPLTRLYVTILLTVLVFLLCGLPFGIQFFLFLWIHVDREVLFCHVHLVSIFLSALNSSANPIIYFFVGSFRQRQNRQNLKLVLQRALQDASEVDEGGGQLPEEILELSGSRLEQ
MrgX1 antag = antagonists of human MrgX1 receptor, primary screen, HEK293 cells, Fluo-4 calcium flux; Mas-related G-protein coupled receptor member X1 (Homo sapiens), Q96LB2; BAM8-22 antagonism; stronger effect = lower value; B-score at 10 µM; actives 1.3% (n = 310,000);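 active = calcium-response B-score plate-corrected more than 3 library SD below zero, starting fluorescence within 5 deviations, no agonist response on first addition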;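 also: peak minus trough fluorescence over baseline after final BAM8-22 challenge near maximal dose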
RGS4 pot = RGS4 potentiators or activators, primary screen, cell-based, HEK293 M3R inducible RGS4, calcium flux; B-score at 10 µM; carbachol calcium flux Fluo4; stronger effect = lower value; actives 0.92% (n = 310,000);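 active = B-score of the integrated calcium signal more than 4 SD below the library mean, with starting fluorescence not abnormally high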;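 also: negative B-score means reduced calcium response which marks RGS4 activation or potentiation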
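Material: Inducible-RGS4 HEK293 cells carrying M3 receptor; also added: carbachol at ECmax as muscarinic agonist stimulus; incubation: compound preincubation 20 min at room temperature before agonist; signal: Fluo4-AM (2 µM) calcium-flux fluorescence, kinetic read; measure: integrated calcium ratio converted to B score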
RGS4 block = RGS4 inhibitors, primary screen, cell-based, HEK293 M3R inducible RGS4, calcium flux | Regulator of G-protein signaling 4 (Homo sapiens), P49798 | Fluo-4 calcium flux; stronger effect = higher value; triggered by carbachol at its EC20 | B-score at 10 µM | actives 0.45% (n = 310,000) | AID 463165, 2010;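 active = B-score, a plate-corrected calcium signal, over three deviations above library mean, with baseline fluorescence within five deviations of library mean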;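 also: RGS4 expression induced by doxycycline in cells with stable M3 receptor; B-score is computed from the integrated fluorescence ratio over baseline after carbachol; higher B-score means a larger calcium signal and so more RGS4 inhibition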
Target sequence (P49798 whole entry, looked up): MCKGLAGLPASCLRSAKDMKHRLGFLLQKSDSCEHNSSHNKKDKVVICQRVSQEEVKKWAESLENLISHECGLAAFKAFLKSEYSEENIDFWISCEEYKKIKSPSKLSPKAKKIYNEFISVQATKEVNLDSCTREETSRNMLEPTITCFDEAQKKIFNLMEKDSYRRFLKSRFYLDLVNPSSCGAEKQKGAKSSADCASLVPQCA
MrgX1 agonist = agonists of human MrgX1 receptor, primary screen, HEK293 cells, Fluo-4 calcium flux; actives 0.44% (n = 310,000); Fluo-4 calcium fluorescence, agonist mode; stronger effect = higher value; Mas-related G-protein coupled receptor member X1 (Homo sapiens), Q96LB2; B-score at 10 µM;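 active = calcium response B-score plate-corrected fluorescence ratio at least 3 library SD, with starting fluorescence B-score inside 5 SD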
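Assay system: stable human MrgX1 HEK293 cell line. Quantity: 15,000 cells per well. Schedule: cells plated overnight, dye loaded 0.5 h 37 °C, 0.5 h room temperature. Detection: Fluo-4 NW calcium-flux fluorescence, kinetic read. Read-out basis: peak-minus-minimum fluorescence over baseline, converted to B scores. Control set: positive and negative control wells on each plate.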
MrgX1 allo conf = MrgX1 positive allosteric modulators, duplicate retest, confirmation, HEK293 cells, Fluo-4 calcium flux | shares compounds with MrgX1 allo act | Fluo-4 calcium fluorescence, FDSS | activation (ratio percentage), % at 10 µM | actives 13% (n = 1,200);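 active = ratio at least 3 SD above the weak peptide control, stable starting fluorescence, no direct agonism earlier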;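 also: compound followed by low BAM8-22 agonist challenge near EC20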
HEK293 Ca flux = nonspecific calcium signal in parental HEK293, confirmation, counter-screen for MrgX1 antagonist project, parental HEK293 cells, Fluo-4 calcium flux; shares compounds with MrgX1 antag; Fluo-4 calcium fluorescence, FDSS; fluorescence ratio F(max-min)/F0 at 10 µM; actives 2% (n = 4,000);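 active = duplicate-averaged calcium fluorescence ratio at least three times the standard deviation of buffer wells, a nonspecific response in parental cells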
HEK293 Ca counter = calcium response in parental HEK293 cells, primary screen, counter-screen for MrgX1 allosteric activator project, cell-based, Fluo-4 calcium flux, duplicate. shares compounds with MrgX1 antag. Fluo-4 fluorescence ratio; stronger effect = higher value. fluorescence ratio F(max-min)/F0 at 10 µM. actives 0.4% (n = 4,000). AID 624114, 2012;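 active = calcium fluorescence ratio, averaged over duplicates, at least 3 SD of the buffer-well ratio, meaning a nonspecific response in receptor-free cells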;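 also: untransfected parental HEK293 lacking MrgX1 used as counterscreen for MrgX1 allosteric activators; fluorescence change taken during the second addition on a kinetic imager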
HEK293 Ca cntr2 = calcium response in parental HEK293 cells, primary screen, counter-screen for MrgX1 agonist project, cell-based, Fluo-4 calcium flux, duplicate, agonist mode; shares compounds with MrgX1 antag; Fluo-4 calcium fluorescence (FDSS); stronger effect = higher value; fluorescence ratio F(max-min)/F0 at 10 µM; actives 8.7% (n = 4,000); AID 624115, 2012;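 active = calcium fluorescence ratio at least three times the spread of buffer wells, meaning a non-specific response in parental cells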
Of the large screens only hits and unclear results are named; the others gave an inactive call (follow-up assays come after a bar, where shown). Shown are actives, neighbours in structure and some others; about 3.5% of the full set was active somewhere.

O=C(C1CC1)N1CCN(c2ccc([N+](=O)[O-])cc2-n2cccc2)CC1	none
COc1ccc(C(=O)NNC(=O)Cc2nc3nc(C)cc(C)n3n2)cc1	none
Cc1ccc(S(=O)(=O)N2CC(C(=O)O)=CC[C@H]2c2ccc(Cl)cc2)cc1	none (no result: RGS4 pot, RGS4 block)
Cc1ccc(-n2[nH]c(C)c(C=Nc3ccc(S(=O)(=O)Nc4nccs4)cc3)c2=O)cc1	none
CCOC(=O)Cc1cc(=O)n2[nH]c(C(C)(C)C)cc2n1	none
O=C(Nc1ccccc1C(=O)O)c1cccc(NS(=O)(=O)c2ccc(Br)cc2)c1	MrgX1 allo act 11 | MrgX1 allo conf inactive | HEK293 Ca flux inactive | HEK293 Ca counter inactive | HEK293 Ca cntr2 inactive
COc1ccc(OCC(=O)Nc2ccccc2-c2ccccc2)cc1	MrgX1 allo act 12.2 | MrgX1 allo conf inactive | HEK293 Ca flux inactive | HEK293 Ca counter inactive | HEK293 Ca cntr2 inactive
Cc1nc(-c2cccc(NC(=O)C3CCCCC3)c2)cs1	MrgX1 allo act 17 | MrgX1 allo conf inactive | HEK293 Ca flux inactive | HEK293 Ca counter inactive | HEK293 Ca cntr2 inactive
CCC(c1nnnn1Cc1cccs1)N1CCN(C(=O)c2ccco2)CC1 (centres undefined)	MrgX1 allo act 7.11 | MrgX1 allo conf inactive | HEK293 Ca flux inactive | HEK293 Ca counter inactive | HEK293 Ca cntr2 inactive
C=CCc1c(C)nc(SC)nc1Nc1ccc(C(C)=O)cc1	MrgX1 allo act 7 | MrgX1 allo conf inactive | HEK293 Ca flux inactive | HEK293 Ca counter inactive | HEK293 Ca cntr2 inactive
Cc1ccc(CC(=O)Nc2ccccc2-c2ccccc2)cc1C	MrgX1 allo act 21.2 | MrgX1 allo conf inactive | HEK293 Ca flux inactive | HEK293 Ca counter inactive | HEK293 Ca cntr2 inactive
CC1CCCN(C(=O)CSc2nnc(-c3c[nH]c4ccccc34)o2)C1 (centres undefined)	MrgX1 allo act 9.51 | MrgX1 allo conf 8.7% | HEK293 Ca flux inactive | HEK293 Ca counter inactive | HEK293 Ca cntr2 inactive
Fc1cccc2sc(Nc3nnc(-c4ccco4)o3)nc12	MrgX1 allo act 12 | MrgX1 allo conf inactive | HEK293 Ca flux inactive | HEK293 Ca counter inactive | HEK293 Ca cntr2 inactive
O=C(COc1ccccc1F)NC12CC3CC(CC(C3)C1)C2	MrgX1 allo act 6.6 | MrgX1 allo conf inactive | HEK293 Ca flux inactive | HEK293 Ca counter inactive | HEK293 Ca cntr2 inactive
CC1=CSC2=NC(=O)/C(=C/c3cccc(OC(=O)c4ccco4)c3)C(=N)N12	MrgX1 allo act 29.1 | MrgX1 allo conf 11.6% | HEK293 Ca flux inactive | HEK293 Ca counter inactive | HEK293 Ca cntr2 inactive
CCN(CC)S(=O)(=O)c1ccc2c(c1)nc(SCC(=O)NCC1CCCO1)n2CC (centres undefined)	none
Cc1ccc(N(CC(=O)Nc2ccc(Br)c(C)c2)S(=O)(=O)c2c(C)[nH]c(=O)[nH]c2=O)cc1	MrgX1 allo act 8.31 | MrgX1 allo conf inactive | HEK293 Ca flux inactive | HEK293 Ca counter inactive | HEK293 Ca cntr2 inactive
CCc1cc2c(N3CCCCC3)ncnc2s1	MrgX1 allo act 11 | MrgX1 allo conf inactive | HEK293 Ca flux inactive | HEK293 Ca counter inactive | HEK293 Ca cntr2 inactive
CC12CCC(C(=O)Nc3ccc(SC(F)F)cc3)(CC1=O)C2(C)C (centres undefined)	MrgX1 allo act 6.67 | MrgX1 allo conf inactive | HEK293 Ca flux inactive | HEK293 Ca counter inactive | HEK293 Ca cntr2 inactive
O=C(CCl)Nc1cccc(S(=O)(=O)NC2=NCCC2)c1	MrgX1 allo act 7.9 | MrgX1 allo conf inactive | HEK293 Ca flux inactive | HEK293 Ca counter inactive | HEK293 Ca cntr2 inactive
CCc1noc(C)c1C(=O)Nc1ccc(-c2nnc3n2CCCCC3)cc1	none
C=CCn1c(-c2ccc(OC)c(OC)c2)n[nH]c1=S	none
COc1cc(/C=C2\NC(=S)N(C)C2=O)ccc1O	none
Cc1nnc(NC(=O)c2ccc(S(=O)(=O)N3CCOCC3)cc2)s1	MrgX1 allo act 9.8 | MrgX1 allo conf inactive | HEK293 Ca flux inactive | HEK293 Ca counter inactive | HEK293 Ca cntr2 inactive
Cc1nn(-c2ccccc2)c(C)c1/C=N/NC(=O)c1cc(-c2cccs2)[nH]n1	none
CCN(CC(=O)Nc1ccc(NC(C)=O)cc1)c1ccc(C(F)(F)F)cn1	MrgX1 allo act 9.6 | MrgX1 allo conf inactive | HEK293 Ca flux inactive | HEK293 Ca counter inactive | HEK293 Ca cntr2 inactive
O=C(Nc1ccccc1)c1ccc(-c2ccc(Br)cc2)o1	none
CCNC(=S)Nc1cccc(S(=O)(=O)NC2=NCCC2)c1	none
COc1ccccc1COc1ccc2c(C)c(CC(=O)O)c(=O)oc2c1C	MrgX1 allo act 13 | MrgX1 allo conf inactive | HEK293 Ca flux inactive | HEK293 Ca counter inactive | HEK293 Ca cntr2 inactive
O=C(Cn1cnc2c(nnn2Cc2ccccc2)c1=O)NCc1ccccc1Cl	none
O=C(NCc1ccccc1C(F)(F)F)C1CC(c2cccc(F)c2)=NO1 (centres undefined)	none
Cc1ccc2c(CN(C)Cc3cccc(Cl)c3)cc(=O)oc2c1C	none
CC1=C(C#N)C(c2ccoc2)C(C(=O)OCc2ccccc2)=C(N)S1 (centres undefined)	none
O=C(COC(=O)c1cc(=O)[nH]c2ccccc12)NC1CCCCCCC1	MrgX1 allo act 9.7 | MrgX1 allo conf inactive | HEK293 Ca flux inactive | HEK293 Ca counter inactive | HEK293 Ca cntr2 inactive
O=C(c1ccccc1O)N1N=C(C(F)(F)F)CC1(O)c1ccc([N+](=O)[O-])cc1 (centres undefined)	none
Cc1c(N)cc(C(=O)N2CCOCC2)cc1[N+](=O)[O-]	none
O=C(NCCCn1cccn1)C1CCC(=O)N(Cc2cccc(C(F)(F)F)c2)C1 (centres undefined)	MrgX1 allo act 7.78 | MrgX1 allo conf inactive | HEK293 Ca flux inactive | HEK293 Ca counter inactive | HEK293 Ca cntr2 inactive
COc1ccc(/C=C/C(=O)c2cc(Cl)cc(Cl)c2O)c(OC)c1	none
